Measurements from different studies.
Lines come from different studies, so protocols differ.
PDE5A: cGMP-specific 3',5'-cyclic phosphodiesterase (PDE5A, Homo sapiens, UniProt O76074)
EDNRA: Endothelin-1 receptor (EDNRA, Homo sapiens, UniProt P25101)
MALT1: Mucosa-associated lymphoid tissue lymphoma translocation protein 1 (MALT1, Homo sapiens, UniProt Q9UDY8)

SMILES	target	test	conditions	inhibition [%]
O=C(Nc1cccnn1)N1CCN([C@@H]2CCOc3cc(C(F)(F)F)ccc32)CC1	PDE5A	enzyme activity, inhibitor	20 µM	5
COc1ccc(S(=O)(=O)N2CCCCC2)cc1C	EDNRA	ligand displacement, radioligand	10 µM	< 30
Cn1cc(-c2cc(F)cc(N3CCn4c(cc5c4CCCC5)C3=O)c2CO)cc(Nc2ccc(N3CCN(C4COC4)CC3)cn2)c1=O	Sphingosine kinase 1 (SPHK1, Homo sapiens, UniProt Q9NYA1)	enzyme activity, inhibitor	0.1 µM	4
CC(C)N1CCC[C@H]1CNC(=O)c1cn(C2CCCC2)c(=O)c2c1c1ccccc1n2C	Sigma non-opioid intracellular receptor 1 (SIGMAR1, Homo sapiens, UniProt Q99720)	ligand displacement, radioligand	10 µM	47
CCN(CC)CCCC[C@H](NC(=O)[C@H](CC(C)C)NC(=O)[C@H](C)NC(=O)[C@H](Cc1ccccc1)NC(=O)c1ccc(C(C)(C)C)cc1)C(=O)N[C@@H](CO)C(=O)OC	Cannabinoid receptor 1 (CNR1, Homo sapiens, UniProt P21554)	ligand displacement, radioligand	10 µM	-13
OC[C@@]12C[C@@H]1[C@@H](n1cnc3c(NC(C4CCCC4)C4CCCC4)nc(Cl)cc31)[C@H](O)[C@@H]2O	5-hydroxytryptamine receptor 2A (HTR2A, Homo sapiens, UniProt P28223)	ligand displacement, radioligand	10 µM	1
[H]/N=C(/N)c1ccc(NCc2nc3cc(C(=O)N(CCC(=O)O)c4ccccn4)ccc3n2C)cc1	Vitamin K-dependent protein C (PROC, Homo sapiens, UniProt P04070)	enzyme activity, inhibitor	20 µM	95
C[C@H]1N=C(c2ccccc2F)c2cc(Br)ccc2-n2cnc(C(=O)O)c21	Kappa-type opioid receptor (OPRK1, Homo sapiens, UniProt P41145)	ligand displacement, radioligand	10 µM	52.3
CN(C)C(=O)COC(=O)Cc1ccc(OC(=O)c2ccc(NC(=N)N)cc2)cc1	Caspase-6 (CASP6, Homo sapiens, UniProt P55212)	enzyme activity, inhibitor	10 µM	3
C#Cc1n[nH]c2c(-c3cn(C(C)c4ccccn4)c(=O)[nH]c3=O)cc(F)cc12 (centres unmarked)	Aurora kinase B (AURKB, Homo sapiens, UniProt Q96GD4)	enzyme activity, inhibitor	1 µM	6.7
CCOC(=O)c1ccc(OC(=O)CCCCCNC(=N)N)cc1	MALT1	enzyme activity, inhibitor	10 µM	46
CC(C)Cn1cnc2c(N)nc3ccccc3c21	EDNRA	ligand displacement, radioligand	10 µM	8
C[C@H](C(=O)N[C@H]1COc2ccccc2[C@@H]1S(C)(=O)=O)c1ccc(F)cc1	PDE5A	enzyme activity, inhibitor	10 µM	-5
Cn1cc(-c2cccc(N3CCc4c(sc5c4CC(C)(C)C5)C3=O)c2CO)cc(Nc2ccncn2)c1=O	Phosphatidylinositol 4-phosphate 3-kinase C2 domain-containing subunit beta (PIK3C2B, Homo sapiens, UniProt O00750)	enzyme activity, inhibitor	1 µM	-3
CC(C)[C@H](NC(=O)OCc1ccccc1)C(=O)N[C@@H](CCCN=C(N)N)C(=O)N1CCC[C@H]1C(=O)N[C@@H](CCCN=C(N)N)C(=O)CF	MALT1	enzyme activity, inhibitor	0.1 µM	97
CN(CCN1CCC(OC(=O)Nc2ccccc2-c2ccccc2)CC1)C(=O)c1ccc(CN2CCC(C(N)=O)CC2)cc1	PDE5A	enzyme activity, inhibitor	1 µM	0
N=C(N)c1ccc2cc(OC(=O)c3ccc(N=C(N)N)cc3)ccc2c1	MALT1	enzyme activity, inhibitor	10 µM	49
COCc1c(-c2cc3cc(C)cc(OC)c3s2)c2c(N)ncnn2c1CN1CCNC(=O)C1	EDNRA	ligand displacement, radioligand	10 µM	12
Clc1ccc2c(C3CCN(CCc4c[nH]c5ccccc45)CC3)c[nH]c2c1	EDNRA	ligand displacement, radioligand	10 µM	-12
CC(C)=CCC[C@]1(C)C=Cc2c(O)c3c(c(CC=C(C)C)c2O1)O[C@]12C(=C[C@@H]4C[C@H]1C(C)(C)O[C@@]2(C/C=C(/C)C(=O)O)C4=O)C3=O	Histone-lysine N-methyltransferase EHMT1 (EHMT1, Homo sapiens, UniProt Q9H9B1)	cell-free assay	10 µM	-8
